The text below walks through data of ChEMBL document CHEMBL5154713, “Illuminating a Dark Kinase: Structure-Guided Design, Synthesis, and Evaluation of a Potent Nek1 Inhibitor and Its Effects on the Embryonic Zebrafish Pronephros” (J Med Chem, 2022).

For data set [1], the target named is T1, Serine/threonine-protein kinase Nek1 (Homo sapiens) (UniProt Q96PY6).
T1 sequence (whole entry): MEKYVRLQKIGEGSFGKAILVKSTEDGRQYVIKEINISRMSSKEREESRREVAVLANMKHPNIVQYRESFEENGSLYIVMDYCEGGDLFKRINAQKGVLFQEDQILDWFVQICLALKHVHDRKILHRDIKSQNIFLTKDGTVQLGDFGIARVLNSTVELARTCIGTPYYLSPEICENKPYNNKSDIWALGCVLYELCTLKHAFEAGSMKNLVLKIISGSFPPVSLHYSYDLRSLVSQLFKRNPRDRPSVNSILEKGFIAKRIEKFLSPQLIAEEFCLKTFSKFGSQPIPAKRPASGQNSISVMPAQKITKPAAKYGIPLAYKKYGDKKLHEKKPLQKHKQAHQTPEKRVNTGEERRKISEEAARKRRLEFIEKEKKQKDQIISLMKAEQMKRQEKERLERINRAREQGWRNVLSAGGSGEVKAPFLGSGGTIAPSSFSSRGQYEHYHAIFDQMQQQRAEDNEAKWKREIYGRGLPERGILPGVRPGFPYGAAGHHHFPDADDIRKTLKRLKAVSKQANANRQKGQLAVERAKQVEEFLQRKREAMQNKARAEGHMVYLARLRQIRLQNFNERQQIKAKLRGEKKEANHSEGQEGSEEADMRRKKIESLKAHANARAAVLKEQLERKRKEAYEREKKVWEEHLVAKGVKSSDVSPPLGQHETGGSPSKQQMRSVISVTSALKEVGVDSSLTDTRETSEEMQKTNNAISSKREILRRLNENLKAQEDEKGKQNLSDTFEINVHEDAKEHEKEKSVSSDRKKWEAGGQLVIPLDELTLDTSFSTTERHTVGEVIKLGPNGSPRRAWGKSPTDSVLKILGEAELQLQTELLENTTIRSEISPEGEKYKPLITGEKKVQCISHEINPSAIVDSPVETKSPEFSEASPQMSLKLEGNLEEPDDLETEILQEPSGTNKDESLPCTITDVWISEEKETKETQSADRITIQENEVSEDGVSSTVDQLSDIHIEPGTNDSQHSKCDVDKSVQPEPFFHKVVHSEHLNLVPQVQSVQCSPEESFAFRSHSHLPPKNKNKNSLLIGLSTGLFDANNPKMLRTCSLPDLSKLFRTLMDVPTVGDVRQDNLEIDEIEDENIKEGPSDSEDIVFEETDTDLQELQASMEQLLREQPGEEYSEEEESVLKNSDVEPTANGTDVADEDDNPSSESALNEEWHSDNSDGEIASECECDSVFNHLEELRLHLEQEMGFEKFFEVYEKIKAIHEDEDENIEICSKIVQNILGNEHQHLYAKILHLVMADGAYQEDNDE
The data set is described as follows: Inhibition of human recombinant NEK1 (1 to 505 residues) assessed as residual activity at 1 uM using RLGRDKYKTLRQIRQ as substrate incubated for 40 mins in presence of [gamma-33P]-ATP by radiometric scintillation counting assay relative to control. Summed up:
(§1)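 Eurofins KinaseProfiler radiometric panel, compound at 1 μM, ATP at 10 μM or within 15 μM of apparent Km. For Nek1 (1−505): 8 mM MOPS pH 7.0, 0.2 mM EDTA, 250 μM peptide, 10 mM Mg acetate, [γ-33P]-ATP, 40 min at room temperature. Stopped with 0.5% phosphoric acid, filtermat spotting, scintillation counting. Mean of two independent experiments.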

For data set [2], the target named is T2, Serine/threonine-protein kinase Nek1 (Homo sapiens, UniProt Q96PY6).
T2 sequence (Q96PY6 whole entry): T1 sequence (whole entry)
The data set is described as follows: Inhibition of human recombinant NEK1 (1 to 505 residues) using ULight-p70 S6K peptide as substrate incubated for 30 mins by LANCE Ultra TR-FRET assay. Summed up:
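Recombinant human Nek1 (1−505, 0.02 nM) in 50 mM HEPES pH 7.5, 1 mM EGTA, 10 mM MgCl2, 0.2 mM DTT, 0.01% Tween20, with 50 nM ULight-p70 S6K peptide and 60 μM ATP, 30 min at 22 °C. Stopped with EDTA plus Eu anti-phospho antibody, 1 h signal development. Ten half-log concentrations from 30 μM (10 μM for some) to 1 nM. Mean of two experiments.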
(TR-FRET usually uses a lanthanide donor and a delayed reading to cut background.)

Data set [3] concerns the target Inhibitor of nuclear factor kappa-B kinase subunit beta (Homo sapiens) (UniProt O14920). The data set is described as follows: Inhibition of recombinant human full length IKKbeta assessed as residual activity at 1 uM using peptide as substrate incubated for 40 mins in presence of [gamma 33P]-ATP by radiometric scintillation counting assay relative to control. Summed up: as §1

In data set [4] the target is Serine/threonine-protein kinase Chk1 (Homo sapiens) (UniProt O14757). The data set is described as follows: Inhibition of human full length recombinant CHK1 assessed as residual activity at 1 uM using KKKVSRSGLYRSPSMPENLNRPR as substrate incubated for 40 mins in presence of [gamma 33P]-ATP by radiometric scintillation counting assay relative to control. Summed up:
(§2)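 Commercial radiometric panel of 50 kinases. Each recombinant human kinase was tested at a single compound concentration of 1 μM. ATP was set within 15 μM of the apparent Km for ATP for each kinase. Residual activity is relative to control and is the mean of two independent experiments.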

In data set [5] the target is Interleukin-1 receptor-associated kinase 4 (Homo sapiens) (UniProt Q9NWZ3). The data set is described as follows: Inhibition of human full length IRAK4 assessed as residual activity at 1 uM using myelin basic protein as substrate incubated for 40 mins in presence of [gamma 33P]-ATP by radiometric scintillation counting assay relative to control. Summed up: as §2
Interleukin-1 receptor-associated kinase 4 (Homo sapiens), sequence (Q9NWZ3 whole entry): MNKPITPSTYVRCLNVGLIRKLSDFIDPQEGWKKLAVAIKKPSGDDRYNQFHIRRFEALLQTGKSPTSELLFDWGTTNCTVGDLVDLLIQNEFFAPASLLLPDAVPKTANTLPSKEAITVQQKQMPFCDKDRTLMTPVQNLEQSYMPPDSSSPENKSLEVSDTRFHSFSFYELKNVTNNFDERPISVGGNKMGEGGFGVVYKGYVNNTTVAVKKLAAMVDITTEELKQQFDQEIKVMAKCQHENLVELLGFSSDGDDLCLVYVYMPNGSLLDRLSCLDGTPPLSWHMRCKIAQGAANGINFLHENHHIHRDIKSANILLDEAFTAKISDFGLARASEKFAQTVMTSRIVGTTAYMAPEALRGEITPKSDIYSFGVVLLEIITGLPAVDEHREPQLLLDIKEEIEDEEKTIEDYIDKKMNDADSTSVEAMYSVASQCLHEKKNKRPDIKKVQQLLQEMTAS
Data set [6] deals with Eukaryotic elongation factor 2 kinase (Homo sapiens) (UniProt O00418). The data set is described as follows: Inhibition of human eEF-2K (2 to end residues) assessed as residual activity at 1 uM using RKKFGESEKTKTKEFL as substrate incubated for 40 mins in presence of [gamma 33P]-ATP by radiometric scintillation counting assay relative to control. Summed up: as §2
Eukaryotic elongation factor 2 kinase (Homo sapiens), sequence (O00418 whole entry): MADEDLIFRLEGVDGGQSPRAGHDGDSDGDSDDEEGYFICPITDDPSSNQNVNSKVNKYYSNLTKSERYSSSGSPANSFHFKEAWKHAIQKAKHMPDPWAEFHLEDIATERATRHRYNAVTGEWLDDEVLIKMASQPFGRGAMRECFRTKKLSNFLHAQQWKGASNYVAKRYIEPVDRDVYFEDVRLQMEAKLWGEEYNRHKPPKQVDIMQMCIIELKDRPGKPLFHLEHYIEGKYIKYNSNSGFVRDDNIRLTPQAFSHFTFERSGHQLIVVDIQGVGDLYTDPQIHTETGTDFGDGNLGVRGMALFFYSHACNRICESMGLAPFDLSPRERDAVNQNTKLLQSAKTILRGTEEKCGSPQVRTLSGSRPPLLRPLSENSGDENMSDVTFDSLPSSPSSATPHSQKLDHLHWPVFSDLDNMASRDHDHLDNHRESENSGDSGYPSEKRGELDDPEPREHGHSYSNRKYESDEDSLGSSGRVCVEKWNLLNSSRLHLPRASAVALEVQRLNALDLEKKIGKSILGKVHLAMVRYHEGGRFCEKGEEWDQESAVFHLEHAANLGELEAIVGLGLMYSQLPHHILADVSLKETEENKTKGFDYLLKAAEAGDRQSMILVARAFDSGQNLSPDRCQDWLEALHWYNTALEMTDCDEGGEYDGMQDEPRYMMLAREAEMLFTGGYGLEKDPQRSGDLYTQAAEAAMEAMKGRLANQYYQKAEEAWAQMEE
Data set [7] addresses RAC-alpha serine/threonine-protein kinase (Homo sapiens) (UniProt P31749). The data set is described as follows: Inhibition of human full length Akt1 assessed as residual activity at 1 uM using GRPRTSSFAEGKK as substrate incubated for 40 mins in presence of [gamma 33P]-ATP based radiometric scintillation counting assay relative to control. Summed up:
as §2

The target in data set [8] is Phosphatidylinositol 4,5-bisphosphate 3-kinase catalytic subunit beta isoform (Homo sapiens) (UniProt P42338). The data set is described as follows: Inhibition of human full length recombinant PI3Kbeta assessed as residual activity using phosphatidylinositol 4,5-bisphosphate as substrate at 1 uM incubated for 40 mins in presence of ATP by HTRF assay relative to control.
Phosphatidylinositol 4,5-bisphosphate 3-kinase catalytic subunit beta isoform (Homo sapiens), sequence (P42338 whole entry, looked up, canonical isoform): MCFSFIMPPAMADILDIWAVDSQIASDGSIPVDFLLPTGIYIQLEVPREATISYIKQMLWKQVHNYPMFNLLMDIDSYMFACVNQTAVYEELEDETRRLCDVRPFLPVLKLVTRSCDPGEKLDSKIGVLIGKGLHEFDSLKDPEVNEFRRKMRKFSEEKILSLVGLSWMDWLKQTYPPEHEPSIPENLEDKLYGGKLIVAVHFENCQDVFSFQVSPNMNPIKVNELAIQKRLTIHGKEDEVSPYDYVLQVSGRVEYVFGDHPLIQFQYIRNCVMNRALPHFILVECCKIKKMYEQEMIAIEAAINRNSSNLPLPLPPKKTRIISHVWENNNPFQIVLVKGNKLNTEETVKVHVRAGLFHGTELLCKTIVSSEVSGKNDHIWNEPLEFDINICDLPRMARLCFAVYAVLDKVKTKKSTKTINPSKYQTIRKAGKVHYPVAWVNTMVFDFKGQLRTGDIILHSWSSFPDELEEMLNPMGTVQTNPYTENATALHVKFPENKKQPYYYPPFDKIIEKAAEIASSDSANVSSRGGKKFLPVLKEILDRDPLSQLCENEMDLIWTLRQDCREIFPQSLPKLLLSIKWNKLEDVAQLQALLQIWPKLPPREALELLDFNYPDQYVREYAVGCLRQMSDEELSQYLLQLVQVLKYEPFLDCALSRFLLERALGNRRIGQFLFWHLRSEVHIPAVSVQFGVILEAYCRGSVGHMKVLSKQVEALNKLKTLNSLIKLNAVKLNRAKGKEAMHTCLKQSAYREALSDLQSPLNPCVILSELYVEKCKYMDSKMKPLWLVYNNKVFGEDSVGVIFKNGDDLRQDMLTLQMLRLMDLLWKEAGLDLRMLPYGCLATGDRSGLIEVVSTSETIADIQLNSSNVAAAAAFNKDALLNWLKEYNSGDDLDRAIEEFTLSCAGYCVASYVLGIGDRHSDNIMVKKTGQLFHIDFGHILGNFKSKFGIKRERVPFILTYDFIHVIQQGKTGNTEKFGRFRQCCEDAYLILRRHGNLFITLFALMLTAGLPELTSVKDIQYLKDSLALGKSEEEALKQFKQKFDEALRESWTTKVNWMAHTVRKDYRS

Data set [9] concerns the target Serine/threonine-protein kinase Nek2 (Homo sapiens) (UniProt P51955). The data set is described as follows: Inhibition of human full length recombinant NEK2 assessed as residual activity at 1 uM using poly(Glu, Tyr) 4:1 as substrate incubated for 40 mins in presence of [gamma 33P]-ATP by radiometric scintillation counting assay relative to control. Summed up:
as §2

Data set [10] in a line: Permeability across apical to basolateral side in human Caco-2 cells assessed as drug recovery at pH 6.5 to 7.4 by HPLC-MS/MS analysis. The class given is ADME, cell-based. Conditions: Caco-2, pH 6.5, read-out: Drug recovery. Summed up:
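Commercial Caco-2 assay, apical-to-basolateral direction at pH 6.5/7.4. Permeability and percent recovery taken from HPLC-MS/MS peak area response. Propranolol, labetalol, colchicine and ranitidine run in parallel as references.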
(Caco-2 monolayers are a common model of the intestinal barrier.)

RAC-alpha serine/threonine-protein kinase (Homo sapiens), sequence (P31749 whole entry): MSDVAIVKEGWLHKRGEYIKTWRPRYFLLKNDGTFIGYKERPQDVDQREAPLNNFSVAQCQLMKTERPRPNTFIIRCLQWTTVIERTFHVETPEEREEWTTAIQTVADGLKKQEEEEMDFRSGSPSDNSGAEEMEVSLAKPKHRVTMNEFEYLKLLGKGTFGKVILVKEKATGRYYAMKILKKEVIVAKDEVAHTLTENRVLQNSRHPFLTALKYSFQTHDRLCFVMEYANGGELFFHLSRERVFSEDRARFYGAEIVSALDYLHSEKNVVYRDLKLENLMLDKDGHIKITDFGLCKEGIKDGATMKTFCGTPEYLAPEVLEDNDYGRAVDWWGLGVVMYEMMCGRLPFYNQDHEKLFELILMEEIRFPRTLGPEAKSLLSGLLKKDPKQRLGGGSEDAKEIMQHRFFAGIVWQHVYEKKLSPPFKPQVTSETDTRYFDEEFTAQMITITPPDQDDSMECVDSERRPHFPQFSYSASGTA
Serine/threonine-protein kinase Chk1 (Homo sapiens), sequence (O14757 whole entry): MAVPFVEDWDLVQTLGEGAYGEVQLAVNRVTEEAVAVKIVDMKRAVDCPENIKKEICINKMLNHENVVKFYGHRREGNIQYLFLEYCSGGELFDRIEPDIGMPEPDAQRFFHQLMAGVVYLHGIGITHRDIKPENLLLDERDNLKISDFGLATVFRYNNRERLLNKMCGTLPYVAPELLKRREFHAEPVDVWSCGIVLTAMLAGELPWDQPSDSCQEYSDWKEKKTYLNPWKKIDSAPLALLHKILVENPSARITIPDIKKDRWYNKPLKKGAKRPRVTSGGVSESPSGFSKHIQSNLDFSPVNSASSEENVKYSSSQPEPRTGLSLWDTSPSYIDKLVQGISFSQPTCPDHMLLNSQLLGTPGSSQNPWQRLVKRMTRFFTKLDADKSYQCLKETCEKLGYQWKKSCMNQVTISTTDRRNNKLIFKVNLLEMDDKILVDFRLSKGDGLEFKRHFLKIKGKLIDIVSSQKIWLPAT
Serine/threonine-protein kinase Nek2 (Homo sapiens), sequence (P51955 whole entry): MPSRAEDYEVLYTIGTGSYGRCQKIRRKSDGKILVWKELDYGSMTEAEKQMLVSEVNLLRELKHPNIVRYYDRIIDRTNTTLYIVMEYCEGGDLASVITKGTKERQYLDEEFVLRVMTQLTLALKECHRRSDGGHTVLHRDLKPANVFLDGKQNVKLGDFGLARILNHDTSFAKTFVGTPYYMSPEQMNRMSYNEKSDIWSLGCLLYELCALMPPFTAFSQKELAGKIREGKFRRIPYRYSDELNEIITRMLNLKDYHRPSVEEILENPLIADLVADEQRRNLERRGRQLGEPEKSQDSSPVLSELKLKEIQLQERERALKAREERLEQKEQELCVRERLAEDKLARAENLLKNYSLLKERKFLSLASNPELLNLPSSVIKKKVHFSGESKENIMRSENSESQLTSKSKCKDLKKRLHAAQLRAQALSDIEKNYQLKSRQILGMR
Inhibitor of nuclear factor kappa-B kinase subunit beta (Homo sapiens), sequence (O14920 whole entry): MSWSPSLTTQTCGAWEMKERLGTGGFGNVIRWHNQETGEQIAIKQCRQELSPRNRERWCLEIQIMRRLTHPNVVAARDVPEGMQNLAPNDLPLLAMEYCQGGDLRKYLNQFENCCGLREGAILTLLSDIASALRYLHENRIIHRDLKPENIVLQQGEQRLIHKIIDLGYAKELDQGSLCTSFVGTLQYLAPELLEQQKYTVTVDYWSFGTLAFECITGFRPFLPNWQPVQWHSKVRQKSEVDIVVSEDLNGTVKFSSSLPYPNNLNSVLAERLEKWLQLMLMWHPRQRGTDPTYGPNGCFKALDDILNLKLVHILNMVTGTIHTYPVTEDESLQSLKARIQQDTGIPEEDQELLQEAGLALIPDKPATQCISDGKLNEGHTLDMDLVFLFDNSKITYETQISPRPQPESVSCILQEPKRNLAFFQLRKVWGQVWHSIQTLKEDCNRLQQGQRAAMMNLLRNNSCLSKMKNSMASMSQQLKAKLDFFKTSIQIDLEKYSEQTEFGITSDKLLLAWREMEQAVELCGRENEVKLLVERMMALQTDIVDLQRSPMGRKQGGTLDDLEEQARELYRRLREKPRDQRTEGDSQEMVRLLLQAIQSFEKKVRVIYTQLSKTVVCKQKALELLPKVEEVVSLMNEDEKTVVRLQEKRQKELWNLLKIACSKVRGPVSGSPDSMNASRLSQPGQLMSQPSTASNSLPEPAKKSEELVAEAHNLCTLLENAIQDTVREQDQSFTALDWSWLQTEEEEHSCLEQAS

Turning to `O=S(=O)(N[C@@H](CO)Cc1c[nH]c2ccccc12)c1ccc(-c2ccnc3[nH]ccc23)cc1`, the Activity is 4% in [1]; 36.1% in [3]; more than 75% in data set [4]; more than 75% in data set [5]; more than 75% in [6]; more than 75% in data set [7]. Besides, the Activity in data set [8] and in data set [9] was more than 75% throughout. In data set [2], the IC50 (in general, the concentration that inhibits the measured activity by half) stood at 0.33 µM. Moreover, the recovery in data set [10] came out at 45%.
